According to ChEMBL document CHEMBL1145272, “P2 pyridine N-oxide thrombin inhibitors: a novel peptidomimetic scaffold” (Bioorg Med Chem Lett, 2005):

Legend:
[1] = Half-life in dog plasma; format: ADME, organism-based, Canis lupus familiaris
How it was run: (§1)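 Dogs were given the compound orally at 0.65, 0.7 or 0.95 mpk, with the dose differing by compound. Plasma was sampled to obtain the maximum concentration (Cmax, μM) and the plasma half-life (t1/2, h).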

[2] = Maximal plasma concentration in dogs after 0.65 mg/kg oral dose; format: ADME, organism-based, Canis lupus familiaris; set-up: dose 0.65 mg/kg, route oral; settings: dog; how it was run: as §1
Prothrombin = Prothrombin (Homo sapiens, UniProt P00734); experiment: Binding affinity against thrombin in human plasma; format: cell-free
[3] = Maximal plasma concentration in dogs after 0.85 mg/kg oral dose; format: ADME, organism-based, Canis lupus familiaris; set-up: dose 0.85 mg/kg, route oral; settings: dog
[4] = Maximal plasma concentration in dogs after 0.95 mg/kg oral dose; format: ADME, organism-based, Canis lupus familiaris; set-up: dose 0.95 mg/kg, route oral; settings: dog; how it was run: as §1
[5] = Maximal plasma concentration in dogs after 0.7 mg/kg oral dose; format: ADME, organism-based, Canis lupus familiaris; set-up: dose 0.7 mg/kg, route oral; settings: dog; how it was run: as §1

Structure (SMILES) | Ki (Prothrombin) [nM] | other results
N#Cc1ccc(NCC(F)(F)c2ccccn2)[n+]([O-])c1CC(O)NCc1ccccc1CN (centres undefined) | < 0.01 | –
N#Cc1ccc(NCC(F)(F)c2ccccn2)[n+]([O-])c1CC(=O)NCc1ccccc1 | 150 | –
N#Cc1ccc(NCC(F)(F)c2ccccn2)[n+]([O-])c1CC(=O)NCc1ncccc1-n1cncn1 | 0.23 | –
Nc1ccc(Cl)c(CC(=O)NCc2cc(Cl)ccc2-n2cnnn2)[n+]1[O-] | 140 | –
O=C(Cc1c(Cl)ccc(NCC(F)(F)c2ccccn2)[n+]1[O-])NCc1ncccc1F | 6 | –
C[C@H](NC(=O)Cc1c(Cl)ccc(NCC(F)(F)c2ccccn2)[n+]1[O-])c1cc(Cl)ccc1CN | 3.2 | half-life [1]: 4.5 h; Cmax [4]: 2600 nM
O=C(Cc1c(Cl)ccc(NCC(F)(F)c2ccccn2)[n+]1[O-])NCc1ccccc1-n1cncn1 | 2.6 | –
N#Cc1ccc(NCC(F)(F)c2ccccn2)[n+]([O-])c1CC(=O)NCc1ncccc1F | 1.5 | –
NCc1ccc(Cl)cc1CNC(=O)Cc1c(Cl)ccc(N)[n+]1[O-] | 26 | –
C[C@H](N)c1ccc(Cl)cc1CNC(=O)Cc1c(Cl)ccc(NCC(F)(F)c2ccccn2)[n+]1[O-] | 20 | –
N#Cc1ccc(NCC(F)(F)c2ccccn2)[n+]([O-])c1CC(=O)NCc1cc(Cl)ccc1CN | 0.001 | –
N#Cc1ccc(N)[n+]([O-])c1CC(=O)NCc1cc(Cl)ccc1-n1cnnn1 | 18 | –
N#Cc1ccc(NCC(F)(F)c2ccccn2)[n+]([O-])c1CC(=O)NCc1cc(Cl)ccc1-n1cnnn1 | 0.002 | –
C[C@@H](NC(=O)Cc1c(Cl)ccc(NCC(F)(F)c2ccccn2)[n+]1[O-])c1cc(Cl)ccc1CN | 260 | –
N#Cc1ccc(N)[n+]([O-])c1CC(=O)NCc1cc(Cl)ccc1CN | 10 | –

More lines, main results first:

Ki (Prothrombin) [nM] | Structure (SMILES) | other results
0.4 | NCc1ccccc1CNC(=O)Cc1c(Cl)ccc(NCC(F)(F)c2ccccn2)[n+]1[O-] | half-life [1]: 1.5 h; Cmax [2]: 820 nM
0.14 | O=C(Cc1cccc(NCC(F)(F)c2ccccn2)[n+]1[O-])NCc1cc(Cl)ccc1-n1cnnn1 | –
0.04 | NCc1ccc(Cl)cc1CNC(=O)Cc1cccc(NCC(F)(F)c2ccccn2)[n+]1[O-] | –
0.48 | NCc1ccc(Cl)cc1C(CO)NC(=O)Cc1c(Cl)ccc(NCC(F)(F)c2ccccn2)[n+]1[O-] (centres undefined) | Cmax [3]: 340 nM; half-life [1]: 1.5 h
0.42 | [O-][n+]1c(NCC(F)(F)c2ccccn2)ccc(Cl)c1CC(O)NCc1cccc(Cl)c1 (centres undefined) | –
2.5 | O=C(Cc1c(Cl)ccc(NCC(F)(F)c2ccccn2)[n+]1[O-])NCc1ncccc1-n1cncn1 | –
0.45 | C[C@@H](N)c1ccc(Cl)cc1CNC(=O)Cc1c(Cl)ccc(NCC(F)(F)c2ccccn2)[n+]1[O-] | half-life [1]: 2 h; Cmax [5]: 100 nM
1.5 | O=C(Cc1cccc(NCC(F)(F)c2ccccn2)[n+]1[O-])NCc1cc(Cl)ccc1-n1cncn1 | –
0.08 | N#Cc1ccc(NCC(F)(F)c2ccccn2)[n+]([O-])c1CC(O)NCc1cccc(Cl)c1 (centres undefined) | –
0.05 | O=C(Cc1c(Cl)ccc(NCC(F)(F)c2ccccn2)[n+]1[O-])NCc1cc(Cl)ccc1-n1cncn1 | –
< 0.01 | NCc1ccc(Cl)cc1CNC(=O)Cc1c(Cl)ccc(NCC(F)(F)c2ccccn2)[n+]1[O-] | –
